Measured values taken from ChEMBL document CHEMBL1156815, “Synthesis and opioid activity of enantiomeric N-substituted 2,3,4,4a,5,6,7,7a-octahydro-1H-benzofuro[3,2-e]isoquinolines” (J Med Chem, 2010).

Columns and labels:
Homo sapiens [1] = species: Homo sapiens; test: Selectivity index, ratio of Ki for human delta opioid receptor to human mu opioid receptor
Homo sapiens [2] = species: Homo sapiens; test: Selectivity index, ratio of Ki for human kappa opioid receptor to human mu opioid receptor
Rattus norvegicus = species: Rattus norvegicus; test: Selectivity index, ratio of Ki for rat brain sigma2 receptor to Ki for rat brain sigma1 receptor
[3] = Displacement of [3H]di-O-tolyguanidine from sigma2 receptor in rat brain homogenate; type: tissue-based
[4] = molecular target: T1, Delta-type opioid receptor (Homo sapiens, UniProt P41143); test: Displacement of [125I]OXY from human delta opioid receptor expressed in CHO cells; type: cell-based
T1 sequence (P41143 whole entry): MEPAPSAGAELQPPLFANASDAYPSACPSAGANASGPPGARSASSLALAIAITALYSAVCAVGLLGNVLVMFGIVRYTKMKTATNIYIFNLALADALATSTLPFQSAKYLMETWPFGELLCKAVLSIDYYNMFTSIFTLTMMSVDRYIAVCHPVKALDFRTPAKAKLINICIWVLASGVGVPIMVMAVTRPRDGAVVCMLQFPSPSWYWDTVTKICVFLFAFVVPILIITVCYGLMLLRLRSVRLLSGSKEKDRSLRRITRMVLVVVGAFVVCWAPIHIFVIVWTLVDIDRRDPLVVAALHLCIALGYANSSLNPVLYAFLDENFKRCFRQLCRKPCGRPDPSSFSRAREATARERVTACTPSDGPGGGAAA

[5] = molecular target: Sigma non-opioid intracellular receptor 1 (Rattus norvegicus, UniProt Q9R0C9); test: Displacement of [3H](+)-pentazocine from sigma1 receptor in rat brain homogenate; type: tissue-based
Sequence of Sigma non-opioid intracellular receptor 1 (Q9R0C9 whole entry): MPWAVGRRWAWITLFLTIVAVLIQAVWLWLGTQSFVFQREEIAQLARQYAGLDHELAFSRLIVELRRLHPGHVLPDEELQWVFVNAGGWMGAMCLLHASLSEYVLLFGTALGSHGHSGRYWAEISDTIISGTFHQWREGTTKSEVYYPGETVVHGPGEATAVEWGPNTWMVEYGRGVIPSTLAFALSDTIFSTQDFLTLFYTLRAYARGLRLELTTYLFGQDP
Summary of the method: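 Rat brain homogenate binding. Nonspecific binding defined with haloperidol. Means ± SEM from replicate assays.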

[6] = molecular target: T2, Kappa-type opioid receptor (Homo sapiens, UniProt P41145); test: biochemical; type: cell-based, CHO
T2 sequence (P41145 whole entry): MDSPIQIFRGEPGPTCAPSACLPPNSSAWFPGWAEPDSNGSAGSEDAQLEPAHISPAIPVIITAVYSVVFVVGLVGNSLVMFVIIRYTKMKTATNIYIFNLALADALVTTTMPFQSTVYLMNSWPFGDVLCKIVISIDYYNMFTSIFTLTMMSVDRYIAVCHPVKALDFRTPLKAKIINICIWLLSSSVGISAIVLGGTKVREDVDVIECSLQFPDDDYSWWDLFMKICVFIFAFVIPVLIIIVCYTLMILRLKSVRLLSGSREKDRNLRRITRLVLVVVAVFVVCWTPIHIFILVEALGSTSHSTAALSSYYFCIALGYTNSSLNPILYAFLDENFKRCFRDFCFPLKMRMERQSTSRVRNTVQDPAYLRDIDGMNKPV

[7] = molecular target: T2, Kappa-type opioid receptor; conditions: CHO
[8] = molecular target: T1, Delta-type opioid receptor; conditions: CHO
Mu-type opioid receptor [9] = molecular target: T3, Mu-type opioid receptor (Homo sapiens, UniProt P35372); conditions: CHO
T3 sequence (P35372 whole entry): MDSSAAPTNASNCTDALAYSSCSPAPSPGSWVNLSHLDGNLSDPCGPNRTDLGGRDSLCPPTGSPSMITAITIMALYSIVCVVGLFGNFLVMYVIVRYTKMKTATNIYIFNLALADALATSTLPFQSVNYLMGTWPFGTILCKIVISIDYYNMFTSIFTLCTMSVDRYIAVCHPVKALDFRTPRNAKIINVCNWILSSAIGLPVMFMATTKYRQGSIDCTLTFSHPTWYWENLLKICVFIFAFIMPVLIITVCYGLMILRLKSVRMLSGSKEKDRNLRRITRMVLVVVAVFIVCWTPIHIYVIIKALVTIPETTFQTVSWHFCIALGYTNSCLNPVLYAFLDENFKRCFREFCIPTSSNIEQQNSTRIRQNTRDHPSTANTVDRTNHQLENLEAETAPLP

Mu-type opioid receptor [10] = molecular target: T3, Mu-type opioid receptor; test: biochemical; type: cell-based, CHO
[11] = molecular target: T1, Delta-type opioid receptor; test: Agonist activity at human delta opioid receptor expressed in CHO cells assessed as stimulation of [35S]GTPgammaS binding relative to 500 nM SNC80; type: functional, cell-based
Summary of the method: (§1)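 [35S]GTPgammaS binding stimulation at the delta receptor, n = 3, reported with SD.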

[12] = molecular target: T2, Kappa-type opioid receptor; conditions: CHO; remark: listed apart in the source
Mu-type opioid receptor [13] = molecular target: T3, Mu-type opioid receptor; conditions: CHO; remark: listed apart in the source
[14] = molecular target: T1, Delta-type opioid receptor; test: Agonist activity at human delta opioid receptor expressed in CHO cells assessed as stimulation of [35S]GTPgammaS binding; type: functional, cell-based; summary of the method: as §1
[15] = molecular target: T1, Delta-type opioid receptor; test: Binding affinity to human delta opioid receptor expressed in CHO cells; type: cell-based
Mu-type opioid receptor [16] = molecular target: T3, Mu-type opioid receptor; test: Binding affinity to human mu opioid receptor expressed in CHO cells; type: cell-based
[17] = Binding affinity to sigma receptor

Row | SMILES | Ratio Ki (Homo sapiens [2]) | Ki [3] [nM] | Ki [4] [nM] | Ki [5] [nM] | Ki [6] [nM] | Ki (Mu-type opioid receptor [10]) [nM] | also measured
1 | COc1cccc2c1O[C@H]1CCC[C@H]3CN(C)CC[C@@]231 (stereo in doubt; (-)-3a) [listing 1 of 2 here] | 15 | – | – | – | – | – | Ratio Ki (Homo sapiens [1]): 41; Ratio Ki (Rattus norvegicus): < 0.7
2 | CN1CC[C@]23c4cccc(O)c4O[C@H]2CCC[C@H]3C1 (stereo in doubt; (-)-1a) [listing 1 of 2 here] | – | > 10000 | 44 | > 10000 | 14 | – | –
3 | CC(C)=CCN1CC[C@@]2(C)c3cc(O)ccc3C[C@@H]1[C@@H]2C | – | 56 | – | – | – | – | –
4 | COc1cccc2c1O[C@H]1CCC[C@@H]3CN(C)CC[C@@]231 (stereo in doubt; (-)-4) [listing 1 of 2 here] | 21 | – | – | – | – | – | Ratio Ki (Homo sapiens [1]): 39
5 | CN1CC[C@]23c4cccc(O)c4O[C@H]2CCC[C@@H]3C1 (stereo in doubt; (+)-5) | – | – | – | – | – | – | Ki ([4]; cho): > 10000 nM; Ki ([6]; cho): > 10000 nM
6 | COc1cccc2c1O[C@H]1CCC[C@@H]3CN(C)CC[C@@]231 (stereo in doubt; (+)-4) [listing 1 of 2 here] | < 0.19 | – | – | – | – | – | –
7 | COc1cccc2c1O[C@H]1CCC[C@H]3CN(CC4CC4)CC[C@@]231 (stereo in doubt; (-)-3b) [listing 1 of 2 here] | 1.4 | – | – | – | – | – | Ratio Ki (Homo sapiens [1]): 18; Ratio Ki (Rattus norvegicus): 11
8 | Oc1cccc2c1O[C@H]1CCC[C@H]3CN(CC4CC4)CC[C@@]231 (stereo in doubt; (-)-1b) [listing 1 of 2 here] | 1.3 | – | – | – | – | – | Ratio Ki (Homo sapiens [1]): 25; ED50 [7]: 2.3 nM; Ke [8]: 20 nM; Ratio Ki (Rattus norvegicus): > 25; Ke (Mu-type opioid receptor [9]): 0.22 nM
9 | COc1cccc2c1O[C@H]1CCC[C@H]3CN(C)CC[C@@]231 (stereo in doubt; (+)-3a) [listing 1 of 2 here] | – | > 10000 | > 10000 | 658 | 7230 | 7610 | –
10 | CN1CC[C@]23c4cccc(O)c4O[C@H]2CCC[C@@H]3C1 (stereo in doubt; (-)-5) | – | – | > 10000 | – | > 10000 | – | –
11 | C=CCN1CC[C@]23c4c5ccc(O)c4O[C@H]2C(=O)CC[C@@]3(O)[C@H]1C5 [NALOXONE] | – | > 10000 | – | – | – | – | –
12 | Oc1cccc2c1O[C@H]1CCC[C@H]3CN(CCc4ccccc4)CC[C@@]231 (stereo in doubt; (-)-1c) [listing 1 of 2 here] | 50 | – | – | – | – | – | Ratio Ki (Homo sapiens [1]): 20; Emax [11]: 64%; Ke [12]: 130 nM; ED50 (Mu-type opioid receptor [13]): 10 nM; Ratio Ki (Rattus norvegicus): 23; ED50 [14]: 148 nM
13 | COc1cccc2c1O[C@H]1CCC[C@H]3CN(CC4CC4)CC[C@@]231 (stereo in doubt; (-)-3b) [listing 2 of 2 here] | – | 3270 | 544 | 285 | 41 | 30 | –
14 | COc1cccc2c1O[C@H]1CCC[C@H]3CN(CCc4ccccc4)CC[C@@]231 (stereo in doubt; (-)-3c) [listing 1 of 2 here] | 77 | – | – | – | – | – | Ratio Ki (Homo sapiens [1]): 20; Ratio Ki (Rattus norvegicus): 5.8
15 | Oc1cccc2c1O[C@H]1CCC[C@H]3CN(CCc4ccccc4)CC[C@@]231 (stereo in doubt; (+)-1c) [listing 1 of 2 here] | 4.5 | – | – | – | – | – | Ratio Ki (Homo sapiens [1]): 18; Ratio Ki (Rattus norvegicus): 2
16 | C[C@@H](NC(=O)[C@@H](N)Cc1ccc(O)cc1)C(=O)NCC(=O)N(C)[C@@H](Cc1ccccc1)C(=O)NCCO | – | – | – | – | – | – | ED50 [7]: 8940 nM
17 | COc1cccc2c1O[C@H]1CCC[C@@H]3CN(C)CC[C@@]231 (stereo in doubt; (+)-4) [listing 2 of 2 here] | – | – | > 10000 | – | 1850 | > 10000 | –

Row | SMILES | Ratio Ki (Homo sapiens [2]) | Ki [3] [nM] | Ki [4] [nM] | Ki [5] [nM] | Ki [6] [nM] | Ki (Mu-type opioid receptor [10]) [nM] | also measured
18 | COc1cccc2c1O[C@H]1CCC[C@H]3CN(CCc4ccccc4)CC[C@@]231 (stereo in doubt; (-)-3c) [listing 2 of 2 here] | – | 3270 | 490 | 560 | 1850 | 24 | –
19 | COc1cccc2c1O[C@H]1CCC[C@@H]3CN(C)CC[C@@]231 (stereo in doubt; (-)-4) [listing 2 of 2 here] | – | – | 1050 | – | 565 | 27 | –
20 | COc1cccc2c1O[C@H]1CCC[C@H]3CN(CCc4ccccc4)CC[C@@]231 (stereo in doubt; (+)-3c) [listing 1 of 2 here] | 7.9 | – | – | – | – | – | Ratio Ki (Homo sapiens [1]): 58; Ratio Ki (Rattus norvegicus): 9.2
21 | CN1CC[C@]23c4cccc(O)c4O[C@H]2CCC[C@H]3C1 (stereo in doubt; (-)-1a) [listing 2 of 2 here] | – | – | – | – | – | – | Ke [12]: 80 nM; ED50 (Mu-type opioid receptor [13]): 19 nM
22 | COc1cccc2c1O[C@H]1CCC[C@H]3CN(CC4CC4)CC[C@@]231 (stereo in doubt; (+)-3b) [listing 1 of 2 here] | – | – | – | – | – | – | Ratio Ki (Rattus norvegicus): 71
23 | Oc1cccc2c1O[C@H]1CCC[C@H]3CN(CC4CC4)CC[C@@]231 (stereo in doubt; (+)-1b) [listing 1 of 2 here] | – | 1030 | > 10000 | 201 | 699 | 1330 | –
24 | Oc1cccc2c1O[C@H]1CCC[C@H]3CN(CCc4ccccc4)CC[C@@]231 (stereo in doubt; (-)-1c) [listing 2 of 2 here] | – | 5380 | 6 | 239 | 15 | 0.3 | –
25 | COc1cccc2c1O[C@H]1CCC[C@H]3CN(CCc4ccccc4)CC[C@@]231 (stereo in doubt; (+)-3c) [listing 2 of 2 here] | – | 2550 | 8390 | 278 | 1140 | 145 | –
26 | CC(C)=CCN1CC[C@]2(C)c3cc(O)ccc3C[C@H]1[C@H]2C [(+)-PENTAZOCINE] | – | 1360 | – | – | – | – | –
27 | Oc1cccc2c1O[C@H]1CCC[C@H]3CN(CC4CC4)CC[C@@]231 (stereo in doubt; (-)-1b) [listing 2 of 2 here] | – | > 10000 | 2 | 399 | 0.1 | 0.08 | Kd [15]: 20 nM; Kd (Mu-type opioid receptor [16]): 0.22 nM
28 | Oc1cccc2c1O[C@H]1CCC[C@H]3CN(CC4CC4)CC[C@@]231 (racemic) | – | – | – | – | – | – | Ki [17]: 21 nM
29 | Oc1cccc2c1O[C@H]1CCC[C@H]3CN(CCc4ccccc4)CC[C@@]231 (stereo in doubt; (+)-1c) [listing 2 of 2 here] | – | 263 | 5000 | 131 | 1240 | 275 | –
30 | COc1cccc2c1O[C@H]1CCC[C@H]3CN(CC4CC4)CC[C@@]231 (stereo in doubt; (+)-3b) [listing 2 of 2 here] | – | 4370 | > 10000 | 62 | > 10000 | > 10000 | –
31 | CN1CC[C@]23c4cccc(O)c4O[C@H]2CCC[C@H]3C1 (stereo in doubt; (+)-1a) | – | – | > 10000 | 2010 | 6900 | – | –
32 | COc1cccc2c1O[C@H]1CCC[C@H]3CN(C)CC[C@@]231 (stereo in doubt; (+)-3a) [listing 2 of 2 here] | 0.95 | – | – | – | – | – | Ratio Ki (Rattus norvegicus): > 15
33 | Oc1cccc2c1O[C@H]1CCC[C@H]3CN(CC4CC4)CC[C@@]231 (stereo in doubt; (+)-1b) [listing 2 of 2 here] | 0.53 | – | – | – | – | – | Ratio Ki (Rattus norvegicus): 5.1
34 | COc1cccc2c1O[C@H]1CCC[C@H]3CN(C)CC[C@@]231 (stereo in doubt; (-)-3a) [listing 2 of 2 here] | – | 7480 | 9750 | > 10000 | 3470 | 236 | –
